{"source": "ChEMBL document CHEMBL4390675", "about": "“Dopamine D4 Receptor-Selective Compounds Reveal Structure-Activity Relationships that Engender Agonist Efficacy” (J Med Chem, 2019)", "key": {"[1]": {"target": "D(1A) dopamine receptor (Homo sapiens) (UniProt P21728)", "sequence (P21728 whole entry)": "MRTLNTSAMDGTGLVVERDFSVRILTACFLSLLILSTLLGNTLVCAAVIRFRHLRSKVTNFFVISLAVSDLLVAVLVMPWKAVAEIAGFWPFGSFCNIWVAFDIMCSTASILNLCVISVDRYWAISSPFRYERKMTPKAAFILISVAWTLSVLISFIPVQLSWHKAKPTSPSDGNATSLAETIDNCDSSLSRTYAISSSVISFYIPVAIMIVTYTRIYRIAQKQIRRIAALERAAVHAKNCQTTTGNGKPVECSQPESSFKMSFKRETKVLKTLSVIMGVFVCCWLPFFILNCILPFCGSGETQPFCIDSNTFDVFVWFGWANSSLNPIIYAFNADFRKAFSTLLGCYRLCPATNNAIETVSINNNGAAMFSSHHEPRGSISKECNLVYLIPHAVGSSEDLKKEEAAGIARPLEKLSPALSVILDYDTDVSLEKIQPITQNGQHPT", "assay": "Agonist activity at D1 receptor (unknown origin) stably expressed in CHOK1 cells assessed as induction of beta-arrestin recruitment measured after 90 mins by luminescence assay", "assay_type": "cell-based"}, "D(4) dopamine receptor [2]": {"target": "T1, D(4) dopamine receptor (Homo sapiens, UniProt P21917)", "T1 sequence (P21917 whole entry)": "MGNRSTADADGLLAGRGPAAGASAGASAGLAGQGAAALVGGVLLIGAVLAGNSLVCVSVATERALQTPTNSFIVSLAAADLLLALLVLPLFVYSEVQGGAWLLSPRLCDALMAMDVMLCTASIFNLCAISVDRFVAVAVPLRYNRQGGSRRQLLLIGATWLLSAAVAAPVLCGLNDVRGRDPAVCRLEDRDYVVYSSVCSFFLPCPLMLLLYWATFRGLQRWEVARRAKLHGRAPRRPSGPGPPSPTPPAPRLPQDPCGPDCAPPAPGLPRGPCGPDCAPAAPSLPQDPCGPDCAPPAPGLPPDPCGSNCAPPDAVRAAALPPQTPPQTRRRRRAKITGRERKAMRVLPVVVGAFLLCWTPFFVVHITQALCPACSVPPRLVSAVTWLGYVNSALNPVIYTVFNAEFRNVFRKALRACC", "assay": "Antagonist activity at human D4 receptor expressed in CHOK1 cells assessed as inhibition of dopamine-induced beta-arrestin recruitment measured after 90 mins by luminescence assay", "assay_type": "cell-based", "details": "read-out: IC50"}, "[3]": {"target": "T2, D(4) dopamine receptor (Homo sapiens) (UniProt P21917)", "T2 sequence (whole entry)": "T1 sequence (P21917 whole entry)", "assay": "Antagonist activity at human D4 receptor expressed in CHOK1 cells assessed as inhibition of dopamine-induced beta-arrestin recruitment measured after 90 mins by luminescence assay relative to control", "assay_type": "cell-based", "set-up": "concentration or dose not given beside the values"}, "[4]": {"target": "T2, D(4) dopamine receptor (Homo sapiens)", "assay": "Agonist activity at human D4 receptor expressed in CHOK1 cells assessed as inhibition of forskolin-induced cAMP accumulation measured after 30 mins by Eu-cAMP tracer based TR-FRET assay relative to dopamine", "assay_type": "functional, cell-based", "how_it_was_run": "(§1)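 LANCE Ultra TR-FRET cAMP assay in CHO-K1 cells stably expressing human D2R long isoform or D4R. Cells were plated in HBSS/5 mM HEPES/0.2 μM metabisulfite, then immediately given compound plus forskolin (10 μM final) for 30 min at room temperature. Eu-cAMP tracer and ULight-anti-cAMP were added for 2 h in the dark. Values are % of maximal dopamine signal, nonlinear regression of triplicate runs, n = 3–4.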"}, "D(2) dopamine receptor [5]": {"target": "T3, D(2) dopamine receptor (Homo sapiens, UniProt P14416)", "T3 sequence (P14416 whole entry)": "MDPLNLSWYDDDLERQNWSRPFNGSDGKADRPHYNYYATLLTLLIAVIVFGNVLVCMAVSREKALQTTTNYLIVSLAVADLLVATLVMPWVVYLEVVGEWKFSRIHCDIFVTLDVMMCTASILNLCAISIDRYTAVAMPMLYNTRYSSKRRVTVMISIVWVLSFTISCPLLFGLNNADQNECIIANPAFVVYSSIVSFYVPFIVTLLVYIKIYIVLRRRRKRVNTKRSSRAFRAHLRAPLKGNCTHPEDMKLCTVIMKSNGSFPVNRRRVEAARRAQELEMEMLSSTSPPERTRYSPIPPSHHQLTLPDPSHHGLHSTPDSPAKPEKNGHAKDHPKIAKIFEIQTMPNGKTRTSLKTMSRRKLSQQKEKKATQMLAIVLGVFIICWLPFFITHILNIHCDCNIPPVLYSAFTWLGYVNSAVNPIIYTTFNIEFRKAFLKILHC", "assay": "Agonist activity at human D2L receptor expressed in CHOK1 cells assessed as inhibition of forskolin-induced cAMP accumulation measured after 30 mins by Eu-cAMP tracer based TR-FRET assay relative to dopamine", "assay_type": "cell-based", "details": "0.5 h"}, "D(3) dopamine receptor [6]": {"target": "T4, D(3) dopamine receptor (Homo sapiens, UniProt P35462)", "T4 sequence (P35462 whole entry, canonical isoform)": "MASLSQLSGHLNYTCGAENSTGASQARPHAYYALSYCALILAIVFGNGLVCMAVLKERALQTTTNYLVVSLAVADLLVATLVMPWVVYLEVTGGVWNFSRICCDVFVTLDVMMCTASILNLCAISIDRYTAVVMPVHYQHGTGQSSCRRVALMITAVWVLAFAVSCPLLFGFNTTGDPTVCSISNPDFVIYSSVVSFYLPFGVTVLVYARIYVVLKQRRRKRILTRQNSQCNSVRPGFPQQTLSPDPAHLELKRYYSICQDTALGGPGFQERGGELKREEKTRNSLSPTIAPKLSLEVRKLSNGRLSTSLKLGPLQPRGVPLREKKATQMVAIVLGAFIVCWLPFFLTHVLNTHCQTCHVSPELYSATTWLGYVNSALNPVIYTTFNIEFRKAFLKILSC", "assay": "Antagonist activity at human D3 receptor expressed in CHOK1 cells assessed as inhibition of dopamine-induced beta-arrestin recruitment measured after 90 mins by luminescence assay relative to control", "assay_type": "cell-based", "how_it_was_run": "(§2)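 Antagonist-mode PathHunter β-arrestin assay in CHO-K1 cells stably expressing human D2R long isoform or D3R, seeded overnight. Compound dilutions in PBS with 0.2 μM metabisulfite were co-incubated with an EC80 dopamine concentration for 90 min at 37 °C. Detection reagent was added for 45–60 min at room temperature, then luminescence was read. Values are % of dopamine EC80 response, from nonlinear regression of triplicate runs, n = 3–4.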"}, "[7]": {"target": "D(1B) dopamine receptor (Homo sapiens) (UniProt P21918)", "sequence (P21918 whole entry)": "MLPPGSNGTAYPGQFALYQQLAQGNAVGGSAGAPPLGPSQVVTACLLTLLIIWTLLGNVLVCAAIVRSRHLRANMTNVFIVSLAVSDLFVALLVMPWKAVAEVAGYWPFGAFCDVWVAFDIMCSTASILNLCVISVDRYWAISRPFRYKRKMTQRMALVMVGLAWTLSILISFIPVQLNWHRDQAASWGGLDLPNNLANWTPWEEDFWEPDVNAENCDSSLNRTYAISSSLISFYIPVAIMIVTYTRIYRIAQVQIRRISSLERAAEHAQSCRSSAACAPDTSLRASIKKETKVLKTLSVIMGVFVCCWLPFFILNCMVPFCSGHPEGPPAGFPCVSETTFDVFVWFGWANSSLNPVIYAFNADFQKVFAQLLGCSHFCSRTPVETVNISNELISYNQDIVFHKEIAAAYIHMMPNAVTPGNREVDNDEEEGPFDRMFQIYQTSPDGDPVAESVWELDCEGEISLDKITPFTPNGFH", "assay": "Antagonist activity at D5 receptor (unknown origin) stably expressed in CHOK1 cells assessed as inhibition of dopamine-induced beta-arrestin recruitment measured after 90 mins by luminescence assay", "assay_type": "cell-based"}, "D(4) dopamine receptor [8]": {"target": "T1, D(4) dopamine receptor", "assay": "Agonist activity at human D4 receptor expressed in CHOK1 cells assessed as induction of beta-arrestin recruitment measured after 90 mins by luminescence assay", "assay_type": "cell-based", "details": "read-out: EC50", "how_it_was_run": "(§3)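 PathHunter enzyme-complementation assay in CHO-K1 cells stably expressing human D2R long isoform, D3R or D4R, seeded overnight in Ham's F12/10% FBS. Compounds were diluted in PBS with 0.2 μM sodium metabisulfite and applied at multiple concentrations for 90 min at 37 °C. Detection reagent was added for 45–60 min at room temperature, then luminescence was read. Values are % of maximal dopamine response, from nonlinear regression of triplicate runs, mean ± SEM, n = 3–4.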"}, "D(3) dopamine receptor [9]": {"target": "T4, D(3) dopamine receptor", "assay": "Agonist activity at human D3 receptor expressed in CHOK1 cells assessed as induction of beta-arrestin recruitment measured after 90 mins by luminescence assay", "assay_type": "cell-based", "details": "read-out: EC50", "how_it_was_run": "as §3"}, "D(3) dopamine receptor [10]": {"target": "T4, D(3) dopamine receptor", "assay": "Agonist activity at human D3 receptor expressed in CHOK1 cells assessed as induction of beta-arrestin recruitment measured after 90 mins by luminescence assay relative to control", "assay_type": "cell-based", "how_it_was_run": "as §3"}, "D(3) dopamine receptor [11]": {"target": "T4, D(3) dopamine receptor", "assay": "Displacement of [3H]N-methylspiperone from human D3 receptor expressed in HEK293 cell membranes measured after 60 mins by scintillation counting method", "how_it_was_run": "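HEK293 cells stably expressing human D3R; membranes in EBSS buffer pH 7.4, stored at −80 °C. 20 μg protein/well with 0.4 nM [3H]N-methylspiperone (final), half-log dilutions in 30% DMSO, in triplicate. 60 min at room temperature, then GF/B filtration. Nonspecific binding with 10 μM (+)-butaclamol.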"}, "D(4) dopamine receptor [12]": {"target": "T1, D(4) dopamine receptor", "assay": "Antagonist activity at human D4 receptor expressed in CHOK1 cells assessed as suppression of dopamine-induced inhibition of forskolin-stimulated cAMP accumulation measured after 30 mins by Eu-cAMP tracer based TR-FRET assay", "assay_type": "functional, cell-based"}, "D(4) dopamine receptor [13]": {"target": "T1, D(4) dopamine receptor", "assay": "Agonist activity at human D4 receptor expressed in CHOK1 cells assessed as inhibition of forskolin-induced cAMP accumulation measured after 30 mins by Eu-cAMP tracer based TR-FRET assay", "assay_type": "functional, cell-based", "details": "read-out: EC50", "how_it_was_run": "as §1"}, "D(2) dopamine receptor [14]": {"target": "T3, D(2) dopamine receptor", "assay": "Agonist activity at human D2L receptor expressed in CHOK1 cells assessed as induction of beta-arrestin recruitment measured after 90 mins by luminescence assay relative to control", "assay_type": "cell-based", "how_it_was_run": "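PathHunter enzyme-complementation assay in CHO-K1 cells stably expressing human D2R long isoform, seeded 2625 cells/well and incubated overnight. Compounds diluted in PBS with 0.2 μM sodium metabisulfite, tested at multiple concentrations, 90 min at 37 °C. Detection reagent then 45–60 min at room temperature, luminescence read. Normalized to maximal dopamine response. Nonlinear regression of triplicate runs, n = 3–4.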"}, "D(4) dopamine receptor [15]": {"target": "T1, D(4) dopamine receptor", "assay": "Displacement of [3H]N-methylspiperone from human D4.4 receptor expressed in HEK293 cell membranes measured after 60 mins by scintillation counting method", "how_it_was_run": "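Frozen HEK293 membranes stably expressing human D4.4R (30 μg/well) in EBSS-bicarbonate buffer, pH 7.4, were incubated with 0.4 nM [3H]N-methylspiperone and half-log compound dilutions (30% DMSO vehicle) for 60 min at room temperature. Nonspecific binding was defined by 10 μM (+)-butaclamol. Samples were filtered on GF/B filters and counted by scintillation.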"}, "D(3) dopamine receptor [16]": {"target": "T4, D(3) dopamine receptor", "assay": "Displacement of [3H](R)-(+)-7-OH-DPAT from human D3 receptor expressed in HEK293 cell membranes measured after 90 mins by scintillation counting method", "how_it_was_run": "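Fresh HEK293 hD3R membranes (40 μg/well) in 50 mM Tris, 10 mM MgCl2, 1 mM EDTA, pH 7.4 were incubated with 0.5 nM [3H]-(R)-(+)-7-OH-DPAT and half-log compound dilutions in 30% DMSO for 90 min at room temperature. Nonspecific binding was defined with 10 μM (+)-butaclamol. Samples were filtered on PEI-soaked GF/B filters and counted by scintillation.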"}, "[17]": {"target": "D(1B) dopamine receptor (Homo sapiens) (UniProt P21918)", "assay": "Agonist activity at D5 receptor (unknown origin) stably expressed in CHOK1 cells assessed as induction of beta-arrestin recruitment measured after 90 mins by luminescence assay", "assay_type": "cell-based"}, "D(4) dopamine receptor [18]": {"target": "T1, D(4) dopamine receptor", "assay": "Displacement of [3H](R)-(+)-7-OH-DPAT from human D4.4 receptor expressed in HEK293 cell membranes measured after 90 mins by scintillation counting method", "how_it_was_run": "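HEK293 cells stably expressing human D4.4R; membranes used fresh in 50 mM Tris, 10 mM MgCl2, 1 mM EDTA, pH 7.4. 60 μg protein/well with 3 nM [3H]-(R)-(+)-7-OH-DPAT (final), half-log dilutions in 30% DMSO, in triplicate. 90 min at room temperature, then GF/B filtration. Nonspecific binding with 10 μM (+)-butaclamol.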"}, "[19]": {"target": "D(1A) dopamine receptor (Homo sapiens) (UniProt P21728)", "assay": "Antagonist activity at D1 receptor (unknown origin) stably expressed in CHOK1 cells assessed as inhibition of dopamine-induced beta-arrestin recruitment measured after 90 mins by luminescence assay", "assay_type": "cell-based"}, "[20]": {"target": "T2, D(4) dopamine receptor (Homo sapiens)", "assay": "Agonist activity at human D4 receptor expressed in CHOK1 cells assessed as induction of beta-arrestin recruitment measured after 90 mins by luminescence assay relative to control", "assay_type": "cell-based", "how_it_was_run": "as §3"}, "D(3) dopamine receptor [21]": {"target": "T4, D(3) dopamine receptor", "assay": "Antagonist activity at human D3 receptor expressed in CHOK1 cells assessed as inhibition of dopamine-induced beta-arrestin recruitment measured after 90 mins by luminescence assay", "assay_type": "cell-based", "details": "read-out: IC50", "how_it_was_run": "as §2"}, "[22]": {"target": "T2, D(4) dopamine receptor (Homo sapiens)", "assay": "Antagonist activity at human D4 receptor expressed in CHOK1 cells assessed as suppression of dopamine-induced inhibition of forskolin-stimulated cAMP accumulation measured after 30 mins by Eu-cAMP tracer based TR-FRET assay relative to dopamine", "assay_type": "functional, cell-based", "set-up": "concentration or dose not given beside the values"}}, "note": "The source made the active and inactive calls. No cut-off for these calls is given here."}
{"smiles": "Cc1cccc(NC(=O)CN2CCN(c3ncccn3)CC2)c1", "values": [{"measurement": "Activity", "setting": "[1]", "result": "inactive"}, {"measurement": "IC50", "setting": "D(4) dopamine receptor [2]", "result": 197, "unit": "nM"}, {"measurement": "inhibition", "setting": "[3]", "result": 80.6, "unit": "%"}, {"measurement": "Emax", "setting": "[4]", "result": 64.6, "unit": "%"}, {"measurement": "Emax", "setting": "D(2) dopamine receptor [5]", "result": 54.4, "unit": "%"}, {"measurement": "inhibition", "setting": "D(3) dopamine receptor [6]", "result": "inactive"}, {"measurement": "inhibition", "setting": "[7]", "result": "inactive"}, {"measurement": "EC50", "setting": "D(4) dopamine receptor [8]", "result": 278, "unit": "nM"}, {"measurement": "EC50", "setting": "D(3) dopamine receptor [9]", "result": 5.58, "unit": "µM"}, {"measurement": "Emax", "setting": "D(3) dopamine receptor [10]", "result": 58.4, "unit": "%"}, {"measurement": "Ki", "setting": "D(3) dopamine receptor [11]", "result": "> 10", "unit": "µM"}, {"measurement": "IC50", "setting": "D(4) dopamine receptor [12]", "result": 463, "unit": "nM"}, {"measurement": "EC50", "setting": "D(4) dopamine receptor [13]", "result": 3.4, "unit": "nM"}, {"measurement": "Emax", "setting": "D(2) dopamine receptor [14]", "result": 39.6, "unit": "%"}, {"measurement": "Ki", "setting": "D(4) dopamine receptor [15]", "result": 318, "unit": "nM"}, {"measurement": "Ki", "setting": "D(3) dopamine receptor [16]", "result": 5.99, "unit": "µM"}, {"measurement": "Activity", "setting": "[17]", "result": "inactive"}, {"measurement": "Ki", "setting": "D(4) dopamine receptor [18]", "result": 5.66, "unit": "nM"}, {"measurement": "inhibition", "setting": "[19]", "result": "inactive"}, {"measurement": "Emax", "setting": "[20]", "result": 24.7, "unit": "%"}, {"measurement": "IC50", "setting": "D(3) dopamine receptor [21]", "result": "> 100", "unit": "µM"}, {"measurement": "inhibition", "setting": "[22]", "result": 45, "unit": "%"}]}
